Screens (PubChem BioAssay)
This is a sample that favours compounds with a hit; in the whole collection about 4.1% have one here.
FLuc inhib CS: Photinus pyralis luciferase inhibition counter-screen | ATPLite firefly luciferase biochemical luminescence, 10 min | inhibition, % at 10 µM | actives 1.5% (n = 200,000) | AID 1006;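 active = inhibition above about 50% when tested at 10 µM, limit read from the data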
Target sequence (P08659 whole entry, looked up): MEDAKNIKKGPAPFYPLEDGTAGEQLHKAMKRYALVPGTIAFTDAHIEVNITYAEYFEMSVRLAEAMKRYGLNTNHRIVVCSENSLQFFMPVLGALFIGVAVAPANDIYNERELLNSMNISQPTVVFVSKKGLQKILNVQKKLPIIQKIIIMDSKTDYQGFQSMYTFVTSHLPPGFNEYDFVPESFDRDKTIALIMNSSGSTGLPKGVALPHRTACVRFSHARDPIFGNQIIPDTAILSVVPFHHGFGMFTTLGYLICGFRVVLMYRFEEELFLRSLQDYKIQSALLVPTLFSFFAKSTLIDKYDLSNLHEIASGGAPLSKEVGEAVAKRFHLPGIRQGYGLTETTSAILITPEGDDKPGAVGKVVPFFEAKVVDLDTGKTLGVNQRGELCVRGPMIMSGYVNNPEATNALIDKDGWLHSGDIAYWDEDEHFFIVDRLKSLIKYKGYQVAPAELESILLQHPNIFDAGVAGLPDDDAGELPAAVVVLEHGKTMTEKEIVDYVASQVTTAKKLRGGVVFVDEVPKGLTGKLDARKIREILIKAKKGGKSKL
FLuc act counter: firefly luciferase counter-screen for stimulation assays. P08659. 200,000 tested, under 10 active. activation factor at 10 µM. ATPlite luciferase biochemical, luminescence, 10 min; 0 = ATP-free wells, 1 = DMSO control;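 active = luciferase activation factor, scaled between plate controls, of at least 2 with compound at 10 µM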
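System: cell-free luciferase reagent; medium: PBS as buffer for the ATP substrate; doses: test compounds dosed from 2 mM stocks in 100% DMSO; incubation: 10 min, room temperature; measured by: luminescence from luciferase reaction; read-out: luciferase activation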
APP 5'UTR act: activates APP 5'UTR luciferase reporter | SH-SY5Y APP 5'UTR luciferase reporter, luminescence; zero percent = DMSO vehicle wells | activation, % at 2 µM | actives 1% (n = 190,000);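 active = activation above a set limit, based on mean plus 3 SD of controls, cut at about 140% in these data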
STAT1 activator: increases IFN-gamma driven STAT1 reporter signal. NIH 3T3 STAT1-luciferase reporter, luminescence; 100% = IFN-gamma alone, no compound. activation (% of control), % at 5.5 µM. actives 2.6% (n = 200,000);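 active = activation above the screen-wide mean activation plus 3 SD, cut at about 130% in these data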;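 also: raw ratio to IFN-gamma control signal so 100% means no change and 0% no light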
NF-kB expr up: raises NF-kB expression in human neuronal cells; NF-kB reporter expression; active compounds read high; fold change at 12.5 µM; actives 1.6% (n = 190,000); AID 1239; in the data active = fold change above about 3.3
STAT1 activ conf: STAT1 activation, confirmation assay. activation (% of control), % at 5.7 µM. shares compounds with STAT1 activator. NIH 3T3 STAT1-luciferase reporter, IFN-gamma potentiation, luminescence; 100% = IFN-gamma EC80 alone, no compound. actives 97% (n = 1,200). AID 1262;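 active = activation above a set limit carried over from the earlier primary STAT1 screen, cut at about 140% in these data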;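 also: simple ratio to median IFN-gamma plus DMSO wells so 0% means no light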
NFkB act STAT1ct: activates NF-kappaB, counter-screen to STAT1 activators | activation (% of control), % at 5.7 µM | AID 1306 | actives 43% (n = 1,200) | shares compounds with STAT1 activator | HEK293T NF-kB luciferase reporter, TNF-alpha stimulated, luminescence; 100% = TNF-alpha with vehicle only;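 active = activation above the mean of solvent-only control wells plus 3 SD, set per campaign, cut at about 130% in these data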;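 also: TNF-alpha given at a submaximal dose yielding about 80% of full reporter signal; values are well signal over median control so 100% means no change and 0% no light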
STAT3 act 2: human STAT3 activation in STAT1 activator counter-screen; AID 1316; U3A cells STAT3-luciferase reporter, IL-6, luminescence; cells lack STAT1; 100 = IL-6 alone, no compound effect; actives 46% (n = 1,200); shares compounds with STAT1 activator; activation (% of control), % at 5.7 µM;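 active = activation above the solvent-only control well mean plus 3 SD, set per plate batch, cut at about 110% in these data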;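 also: 0% = no luminescence and 100% = median IL-6 plus DMSO wells; higher means more STAT3 reporter activation so hits are non-selective activators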
* hit, by the source's call; . = not tested or not shown.

SMILES | FLuc inhib CS | FLuc act counter | APP 5'UTR act | STAT1 activator | NF-kB expr up | STAT1 activ conf | NFkB act STAT1ct | STAT3 act 2
Cc1ccc2nc(-c3ccc(NC(=O)CN4C(=O)c5ccccc5C4=O)cc3)sc2c1 | 37.5 | 0.6 | 113.5 | 162.1* | 1.66 | 180.3* | 129.9 | 117.9*
CN(C1CCS(=O)(=O)C1)S(=O)C12CC3CC(CC(C3)C1)C2 (stereo not drawn) | -5.9 | 1.1 | 1.9 | 107.4 | 1.06 | . | . | .
Cn1cc(NC(=O)OCc2ccc(Cl)cc2)c(C(F)(F)F)n1 | -3.7 | 1 | 6.7 | 178.2* | 3.55* | 165.4* | 124.6 | 110.4
Cc1ccc(S(=O)(=O)CC(=O)c2ccccc2)cc1 | -2.5 | 1 | 9.4 | 98.6 | 1.67 | . | . | .
c1coc(CNc2ncnc3sc4c(c23)CCCCC4)c1 | -3.1 | 1 | -0.8 | 100.5 | 0.75 | . | . | .
CC(=O)c1ccc(NC(=O)c2noc3c2CCCCC3)cc1 | 8.1 | 0.9 | 160.6* | 150.9* | 4.99* | 222.6* | 129.3 | 102.2
Cc1sc(NC(=O)c2ccccc2)c(C#N)c1-c1ccccc1 | 31.1 | 0.7 | 137.9* | 166.0* | 4.91* | 200.3* | 140.9* | 108.5
O=C(Nc1ccc(N2CCOCC2)c(Cl)c1)c1cccc(F)c1 | 16.0 | 0.8 | 109.2 | 185.4* | 5.53* | 193.4* | 134.9* | 117.7*
Cc1c(-c2ccccc2)[nH]n2c(=O)c3c(nc12)CCCC3 | 10.7 | 0.9 | 51.5 | 154.9* | 2.08 | 173.9* | 130.3 | 116.6*
COc1ccc(NC(=O)c2cccnc2)c([N+](=O)[O-])c1 | 7.1 | 0.9 | -21.2 | 97.3 | 1.32 | . | . | .
Cc1ccc2nc(-c3ccccc3)nc(SC(C)C(=O)NCc3cccs3)c2c1 (stereo not drawn) | -4.0 | 1 | -3.7 | 96.3 | 5.03* | . | . | .
CC1CCc2c(sc(NC(=O)C3CCCO3)c2C#N)C1 (stereo not drawn) | 14.6 | 0.9 | 143.7* | 153.5* | 4.62* | 168.5* | 134.0* | 114.5*
COc1ccc(/C=C2\OC(=O)c3c(OC)cccc32)cc1OC | 50.3* | 0.5 | 101.3 | 168.9* | 2.97 | 208.7* | 139.3* | 111.5*
Oc1oc(C=Nc2ccc(F)cc2F)c2ccccc12 | 0.0 | 1 | 5.2 | 95.1 | 1.01 | . | . | .
Brc1ccc(-c2nnc(-c3ccco3)o2)cc1 | 18.8 | 0.8 | 70.0 | 154.6* | 2.95 | 180.6* | 130.0 | 100.1
COc1ccc(C=Nc2cccc3c(=O)[nH][nH]c(=O)c23)c2ccccc12 | -8.9 | 1.1 | 14.0 | 101.9 | 1.12 | . | . | .
Cn1c(=O)c(-c2cc(Br)ccc2N)nc2ccccc21 | 13.7 | 0.9 | 66.3 | 87.2 | 0.71 | . | . | .
Nc1nc(CN2CCCCCC2)nc(Nc2ccccc2)n1 | -5.8 | 1.1 | 9.8 | 98.4 | 0.74 | . | . | .
Cc1ccc(N2C(=O)c3ccc(C(=O)N4CCOCC4)cc3C2=O)cc1C | -1.8 | 1 | 11.3 | 96.7 | 1.1 | . | . | .
COc1ccc(/C=N/NC(=O)c2[nH]ncc2Br)c(OC)c1 | 84.7* | 0.2 | 25.6 | 155.0* | 1.83 | 162.3* | 121.9 | 113.9*
COC(=O)c1cccc(S(=O)(=O)N2CCCC2)c1 | -3.5 | 1 | -8.4 | 90.8 | 1.12 | . | . | .
Cn1c(=O)c2cc(S(=O)(=O)NCCC(=O)NCCc3ccc(Cl)cc3)ccc2n(C)c1=O | -6.7 | 1.1 | -17.0 | 103.6 | 0.81 | . | . | .
N#CC1(c2ccc(NC(=O)c3ccccc3F)cc2)CCCC1 | 64.0* | 0.4 | 144.6* | 161.3* | 10.7* | 228.3* | 132.9 | 104.1
CSCC[C@H](NC(=O)C1CCN(S(=O)(=O)c2ccc(C)cc2)CC1)C(=O)NC1CCS(=O)(=O)C1 (stereo partly drawn) | 0.4 | 1 | 5.7 | 112.0 | 1.2 | . | . | .
CCOc1ccc(C(=O)NCC(=O)Nc2ccc(N3CCOCC3)cc2)cc1OCC | 19.5 | 0.8 | 19.8 | 109.2 | 1.39 | . | . | .
SMILES | FLuc inhib CS | FLuc act counter | APP 5'UTR act | STAT1 activator | NF-kB expr up | STAT1 activ conf | NFkB act STAT1ct | STAT3 act 2
CCCn1nnnc1NC(=O)c1cccs1 | -3.5 | 1 | -2.8 | 93.0 | 1.36 | . | . | .
Cc1cc(C)nc(N2CCCC(C(=O)Nc3ccc4nc(C)c(C)nc4c3)C2)n1 (stereo not drawn) | -1.9 | 1 | 1.8 | 95.9 | 0.93 | . | . | .
COc1ccc(-c2cc(OC)c3ccccc3n2)cc1 | 3.3 | 1 | 10.6 | 95.1 | 1.1 | . | . | .
C/C(=N\NC(=O)c1ccc(F)cc1)c1cccc(NC(=O)c2ccco2)c1 | 50.4* | 0.5 | 13.9 | 101.2 | 0.94 | . | . | .
O=[N+]([O-])c1cccc(-c2cn3ccccc3n2)c1 | 28.1 | 0.7 | 117.7 | 153.1* | 5.46* | 206.1* | 140.9* | 114.7*
CCOC(=O)C1=c2/c(=C/c3ccncc3)c(N)c(C(=O)OC)n2C(=O)C(c2ccncc2)S1 (stereo not drawn) | -4.6 | 1 | 14.4 | 109.7 | 0.52 | . | . | .
O=C(NCCC1=CCCCC1)c1ccc(F)cc1 | 39.6 | 0.6 | 210.5* | 166.3* | 1.09 | 199.6* | 106.8 | 102.3
CC(=O)c1cnc2c(-c3ccc(Cl)cc3)cnn2c1C | -1.1 | 1 | 7.1 | 125.7 | 1.69 | . | . | .
CN(C)S(=O)(=O)c1ccc(NC(=O)COC(=O)C2CC3CCCC(C2)C3=O)cc1 (stereo not drawn) | -4.7 | 1 | 13.0 | 97.1 | 1.26 | . | . | .
COC(=O)c1c(-c2cccnc2)csc1NC(=O)c1cc(C)on1 | 36.6 | 0.6 | 130.0 | 152.5* | 3.13 | 202.1* | 137.2* | 127.5*
Cc1ccc(C(=O)Nc2nnc(NC(=S)Nc3ccccc3)s2)cc1 | 16.6 | 0.8 | 7.8 | 117.8 | 1.57 | . | . | .
COc1ccc(C(=O)NCCC2=CCCCC2)cc1OC | -5.7 | 1.1 | 35.4 | 117.2 | 1.93 | . | . | .
O=C(Cn1nnc2ccccc21)C1CC1 | -4.4 | 1 | 12.0 | 97.9 | 0.99 | . | . | .
Cc1nc2c(N=Nc3ccccc3F)c(N)nn2c(N)c1C#N | 3.9 | 1 | -8.3 | 166.0* | 0.77 | 146.0* | 125.2 | 123.4*
CCOc1ccc(NC(=O)c2cccs2)c([N+](=O)[O-])c1 | 2.3 | 1 | 58.2 | 152.1* | 3.01 | 189.4* | 132.8 | 105.4
Cc1cc(C)nc(SCCn2c(N3CCOCC3)nc3c2c(=O)[nH]c(=O)n3C)n1 | -4.5 | 1 | 17.8 | 105.7 | 0.94 | . | . | .
CC(=O)OCC(=O)Nc1ccc(N=Nc2ccccc2)cc1 | 8.6 | 0.9 | 110.0 | 162.3* | 4.89* | 189.7* | 135.0* | 113.8*
